RGS4 act – RGS4 potentiators or activators, primary screen, cell-based, HEK293 M3R inducible RGS4, calcium flux. carbachol calcium flux Fluo4; active compounds read low. B-score at 10 µM. 310,000 compounds, 0.92% hits;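 active = B-score of the integrated calcium signal more than 4 SD below the library mean, with starting fluorescence not abnormally high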;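 also: negative B-score means reduced calcium response which marks RGS4 activation or potentiation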
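Detection: kinetic calcium fluorescence imaging with Fluo4-AM dye, 2 µM / Material: HEK293 cells with stable M3R and inducible RGS4 / Schedule: recording 10 s baseline at 1 Hz, 100 s post-agonist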
RGS4 block – RGS4 inhibitors, primary screen, cell-based, HEK293 M3R inducible RGS4, calcium flux; Fluo-4 calcium flux; active compounds read high; triggered by carbachol at its EC20; B-score at 10 µM; 310,000 compounds, 0.45% hits; AID 463165, 2010;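 active = B-score, a plate-corrected calcium signal, over three deviations above library mean, with baseline fluorescence within five deviations of library mean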;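 also: RGS4 expression induced by doxycycline in cells with stable M3 receptor; B-score is computed from the integrated fluorescence ratio over baseline after carbachol; higher B-score means a larger calcium signal and so more RGS4 inhibition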
Target sequence (P49798 whole entry, looked up): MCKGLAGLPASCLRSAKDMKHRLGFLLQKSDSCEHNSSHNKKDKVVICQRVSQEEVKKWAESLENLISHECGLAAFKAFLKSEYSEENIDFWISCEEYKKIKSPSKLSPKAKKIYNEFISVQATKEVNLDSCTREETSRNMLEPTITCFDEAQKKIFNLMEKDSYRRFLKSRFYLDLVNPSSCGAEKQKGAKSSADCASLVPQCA
MrgX1 agonist – agonists of human MrgX1 receptor, primary screen, HEK293 cells, Fluo-4 calcium flux. B-score at 10 µM. 310,000 compounds, 0.44% hits. Mas-related G-protein coupled receptor member X1 (Homo sapiens), Q96LB2. Fluo-4 calcium fluorescence, agonist mode; active compounds read high;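 active = calcium response B-score plate-corrected fluorescence ratio at least 3 library SD, with starting fluorescence B-score inside 5 SD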
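System: HEK293 cells stably expressing human MrgX1 receptor; Dosing: test compound in the initial addition of three; Schedule: overnight plating, then 30 min 37 °C plus 30 min room-temperature dye loading; Detection: kinetic calcium dye fluorescence, Fluo-4 NW; Controls: per-plate positive and negative controls for Z′ factor.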
MrgX1 antag – antagonists of human MrgX1 receptor, primary screen, HEK293 cells, Fluo-4 calcium flux; Mas-related G-protein coupled receptor member X1 (Homo sapiens), Q96LB2; BAM8-22 antagonism; active compounds read low; B-score at 10 µM; 310,000 compounds, 1.3% hits;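 active = calcium-response B-score plate-corrected more than 3 library SD below zero, starting fluorescence within 5 deviations, no agonist response on first addition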;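 also: peak minus trough fluorescence over baseline after final BAM8-22 challenge near maximal dose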
MrgX1 allo act – positive allosteric modulators of MrgX1, primary screen, HEK293 cells, Fluo-4 calcium flux; Mas-related G-protein coupled receptor member X1 (Homo sapiens), Q96LB2; B-score at 10 µM; 310,000 compounds, 0.63% hits; AID 588675, 2011; FDSS; active compounds read high;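 active = plate-corrected calcium response at least 3 library SD above typical, normal starting fluorescence, not activating the receptor alone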;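 also: compound read alongside a low EC10 to EC30 dose of BAM8-22 agonist; peak minus trough fluorescence over baseline measured at the second addition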
Large screens that a line does not name were inactive. This is a sample that favours compounds with a hit; in the whole collection about 3.5% have one here.

O=C(Nc1ccc([N+](=O)[O-])cc1)Nc1ccc(Cl)cc1F	MrgX1 antag -4.9
CCOC(=O)C[C@H]1c2ccccc2S(=O)(=O)N1C1CC1	none
Nc1c(/C=C2\C=Nc3ccccc32)c(=O)nc2sc(CC(=O)N3CCOCC3)nn12	MrgX1 allo act 10.1
Cc1ccc(SCc2c(-c3ccccc3)nn(C)c2Cl)cc1	none
CC(C)c1ccc(N2C(=O)CSC23C(=O)N2CCCc4cccc3c42)cc1 (stereo unspecified)	RGS4 act -7.61
Cc1ccc(C)c(NC(=O)C(Sc2nc3ccccc3c(=O)n2CC(C)C)c2ccccc2)c1 (stereo unspecified)	RGS4 act -7.3
O=C(Nc1cccc(-c2nc3ccccc3s2)c1)c1cc(-n2cnnc2)ccc1Cl	RGS4 act -8.3
Cc1ccc2c(C(=O)CN3CCOCC3)c(C)[nH]c2c1	none
C=CCNC(=O)C1CC(=O)N(c2ccc(OCC(=O)Nc3ccc(Cl)cc3)cc2)C1 (stereo unspecified)	none
Cn1c(=O)n(C)c2cc(N3CCOCC3)c(NC(=O)c3ccc(F)cc3)cc21	none
OC[C@H]1O[C@H](OC[C@H]2OC(O)[C@H](O)[C@@H](O)[C@@H]2O)[C@H](O)[C@@H](O)[C@@H]1O (stereo partly specified)	none (no result: RGS4 act, RGS4 block)
Cc1ccc(NC(=O)CO/N=C/c2ccc(N(C)C)cc2)cc1	MrgX1 antag -4.8
Cc1cc2ccccc2n1CCNC(=O)C1CCCC1	none
CCCn1cnnc1CNC(=O)C1CCC(=O)N(CCc2cccc(F)c2)C1 (stereo unspecified)	none
COCC(C)NC(=O)CSc1nc2ccccc2n1CCc1ccccc1 (stereo unspecified)	MrgX1 agonist 28
COc1ccccc1C(C)NCC(=O)NC(=O)NCc1ccco1 (stereo unspecified)	none
CSc1ccc(/C=C2/C(=N)N3N=C(CC(=O)N4CCCC4)SC3=NC2=O)cc1	MrgX1 agonist 31
O=c1c(-c2ccc(O)cc2)coc2cc(O)ccc12	MrgX1 antag -7.8
COc1ccc(OC)c(C2=C/C(=C/c3ccccn3)C(=O)O2)c1	RGS4 act -7.9
COc1ccc(C(=O)NC(=S)NNC(=O)c2ccc(NC(=O)C(C)C)cc2)cc1	MrgX1 antag -5.8
O=C1OC(c2cccs2)=N/C1=C\c1ccc(-c2cccc(Cl)c2)o1	MrgX1 antag -5.1
N=c1oc2cc(O)ccc2cc1C(=O)Nc1ccc(Br)cc1	MrgX1 antag -7.01
COc1cccc(-c2nc(C(=O)NCC3CCCO3)cc3c2[nH]c2ccccc23)c1 (stereo unspecified)	RGS4 act -7.19
COc1ccc(CCc2nnc(CCC(=O)NCC3CCCO3)o2)cc1 (stereo unspecified)	none
CCc1ccc(NC(=O)CSc2nc3ccccc3nc2N2CCCC2)cc1	none
O=C(Nc1ccc(CN2CCCCC2)cc1)c1cc(Br)ccc1Cl	MrgX1 antag -5.52
COc1ccc(/C=C2\SC(=O)N(CC(=O)NN3CCN(C)CC3)C2=O)cc1OC	none
O=C(O)c1cc2ccccc2cc1Nc1ccccc1	none
CC(C)(C)c1ccc(C(=O)NNC(=S)NCc2ccco2)cc1	none
Cn1cccc1/C=N/n1c(-c2ccc(Cl)cc2Cl)n[nH]c1=S	MrgX1 agonist 27
CCOc1ccccc1CNC(=O)c1cc2oc3ccccc3c2n1C	none
CC(C)(Oc1ccc(Br)cc1Cl)C(=O)Nc1ccon1	none
CCCCCn1c(=O)c2ccccc2n2c(=S)[nH]nc12	none
Cc1cc(C(=O)Nc2ccc3c(c2)CCC3)c2ccccc2n1	none

Compound activity as filed in PubChem.
